Test results reported in paper PMC6057476 (ACS chemical biology, 2018).

Tests used:
Format in all cases: cell-based
[1] = tested on: transcriptome of MCF-7 cells; assay: RNA-Seq global gene expression; details: MCF-7, RNA-Seq; 10 nM E2 + 1 μM 4OHT or 15 μM R4K1
MCF-7 cells = assay: Proliferation assay; details: 10 nM estradiol, 24 hours
Procedure, shortened: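 MCF-7 cells in charcoal-dextran-stripped 5% FBS were given vehicle or 15 μM test compound, with or without 10 nM estradiol, starting on day 3. Cells were counted 24 h later by brightfield imaging cytometry. Fold change was taken versus vehicle control over three independent experiments, with error bars as SD.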

[2] = tested on: ER-regulated genes PTGES, PR, PS2, EGR3, IGFBP4 in MCF-7 cells; assay: RT-qPCR of ER-regulated native genes, MCF-7; details: 10 nM E2, 2 hrs
Procedure, shortened: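 MCF-7 cells in charcoal-dextran-stripped 5% FBS were pretreated with test compound (15 μM, 24 h), 4-hydroxytamoxifen (1 μM, 2 h) or DMSO, then with 10 nM 17β-estradiol for 2 h. Total RNA was assayed by RT-qPCR, normalised to 36B4 and converted to fold change versus DMSO vehicle by ΔΔCt. Error bars are SD.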

SMILES | reversal of E2-regulated genes of cluster 2 (226 genes) [1] | reversal of E2-regulated genes of cluster 3 (87 genes) [1] | proliferation of MCF-7 cells, estradiol (MCF-7 cells) | expression of five ER-regulated genes, estradiol [2]
CC/C(=C(\c1ccc(O)cc1)c1ccc(OCCN(C)C)cc1)c1ccccc1 [4OHT, 4-hydroxytamoxifen] | reversed fully | reversed fully |  | 
C[C@]12CC[C@@H]3c4ccc(O)cc4CC[C@H]3[C@@H]1CC[C@@H]2O [Estradiol, 17β-estradiol] |  |  | stimulated proliferation | induced expression of each of the five genes
